Results on four compounds are retold here after ChEMBL document CHEMBL1629517, “Molecular properties prediction, synthesis and antimicrobial activity of some newer oxadiazole derivatives” (2010).

Assay [1] relates to Escherichia coli. Nature of the assay: Antibacterial activity against Escherichia coli ATCC 25922 at 100 ug/ml after 24 hrs by disc-diffusion method. It counts as functional. The note with it: ATCC 25922, 24 h, read-out: IZ. On the technique in general: In agar diffusion tests the substance spreads into inoculated agar from a disc or well.
The subject of assay [2] is Candida albicans. In words: Antifungal activity against Candida albicans after 48 hrs. It counts as functional.
Assay [3] has as its system Bacillus subtilis. In words: Antibacterial activity against Bacillus subtilis ATCC 6633 after 18 to 24 hrs. Type of assay: functional.
Assay [4] concerns Pseudomonas aeruginosa. In words: Antibacterial activity against Pseudomonas aeruginosa ATCC 27853 at 100 ug/ml after 24 hrs by disc-diffusion method. It counts as functional. The following applies: ATCC 27853, 24 h, read-out: IZ.
The test system of assay [5] is Escherichia coli. Nature of the assay: Antibacterial activity against Escherichia coli ATCC 25922 after 24 hrs by broth dilution technique. It counts as functional. The note with it: ATCC 25922, 24 h. The gist of the method:
(§1)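 MIC by broth dilution: nutrient broth containing logarithmic two-fold serial dilutions of compound was inoculated with about 5 × 10⁵ c.f.u. of actively dividing bacteria.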

Assay [6] relates to Staphylococcus aureus. Nature of the assay: Antibacterial activity against Staphylococcus aureus ATCC 25923 after 18 to 24 hrs. It counts as functional.
For assay [7], the system named is Pseudomonas aeruginosa. In words: Antibacterial activity against Pseudomonas aeruginosa ATCC 27853 at 200 ug/ml after 24 hrs by disc-diffusion method. Type of assay: functional. The following applies: ATCC 27853, 24 h, read-out: IZ.
In assay [8] the test system is Staphylococcus aureus. Nature of the assay: Antibacterial activity against Staphylococcus aureus ATCC 25923 at 200 ug/ml after 24 hrs by disc-diffusion method. It counts as functional. The following applies: ATCC 25923, 24 h, read-out: IZ.
Assay [9] relates to Escherichia coli. Nature of the assay: Antibacterial activity against Escherichia coli ATCC 25922 at 200 ug/ml after 24 hrs by disc-diffusion method. Type of assay: functional. The following applies: ATCC 25922, 24 h, read-out: IZ.
Assay [10] relates to Candida albicans. In words: Antifungal activity against Candida albicans at 100 ug/ml after 48 hrs by agar diffusion method. Type of assay: functional. The following applies: read-out: IZ. The gist of the method:
(§2)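 Agar well diffusion on Sabouraud agar (peptone 1 g, D-glucose 4 g, agar 2 g per 100 ml water, pH 5.7). Plates were lawned with a saline suspension of spores, excess was decanted, and plates were dried 1 h at 37 °C. Compounds in DMSO went into punched wells, and inhibition zones were measured against controls, with voriconazole as standard.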

For assay [11], the system named is Pseudomonas aeruginosa. Nature of the assay: Antibacterial activity against Pseudomonas aeruginosa ATCC 27853 after 18 to 24 hrs. Type of assay: functional.
The subject of assay [12] is Bacillus subtilis. In words: Antibacterial activity against Bacillus subtilis ATCC 6633 at 200 ug/ml after 24 hrs by disc-diffusion method. Type of assay: functional. The note with it: ATCC 6633, 24 h, read-out: IZ.
In assay [13] the test system is Staphylococcus aureus. Nature of the assay: Antibacterial activity against Staphylococcus aureus ATCC 25923 after 24 hrs by broth dilution technique. Type of assay: functional. The note with it: ATCC 25923, 24 h. In a few lines:
as §1

The test system of assay [14] is Escherichia coli. Nature of the assay: Antibacterial activity against Escherichia coli ATCC 25922 after 18 to 24 hrs. Type of assay: functional.
Assay [15] concerns Pseudomonas aeruginosa. Nature of the assay: Antibacterial activity against Pseudomonas aeruginosa ATCC 27853 after 24 hrs by broth dilution technique. It counts as functional. The note with it: ATCC 27853, 24 h. The gist of the method:
as §1
Background: In broth dilution the organism is exposed to a series of concentrations in liquid medium.

In assay [16] the test system is Bacillus subtilis. Nature of the assay: Antibacterial activity against Bacillus subtilis ATCC 6633 at 100 ug/ml after 24 hrs by disc-diffusion method. It counts as functional. The following applies: ATCC 6633, 24 h, read-out: IZ.
In assay [17] the test system is Bacillus subtilis. Nature of the assay: Antibacterial activity against Bacillus subtilis ATCC 6633 after 24 hrs by broth dilution technique. It counts as functional. The following applies: ATCC 6633, 24 h. The gist of the method:
as §1

Assay [18] relates to Candida albicans. In words: Antifungal activity against Candida albicans at 200 ug/ml after 48 hrs by agar diffusion method. Type of assay: functional. The following applies: read-out: IZ. The gist of the method:
as §2

For assay [19], the system named is Aspergillus niger. Nature of the assay: Antifungal activity against Aspergillus niger at 100 ug/ml after 3 to 4 days by agar diffusion method. The note with it: read-out: IZ.
Assay [20] relates to Staphylococcus aureus. In words: Antibacterial activity against Staphylococcus aureus ATCC 25923 at 100 ug/ml after 24 hrs by disc-diffusion method. It counts as functional. The note with it: ATCC 25923, 24 h, read-out: IZ.
The subject of assay [21] is Aspergillus niger. In words: Antifungal activity against Aspergillus niger at 200 ug/ml after 48 hrs by agar diffusion method. The following applies: read-out: IZ. It counts as functional. The gist of the method:
as §2

The test system of assay [22] is Aspergillus niger. Nature of the assay: Antifungal activity against Aspergillus niger after 48 hrs. It counts as functional.

Values after ≈ are worked out from the molar mass of the structure shown.

For the compound `COc1cc(/C=C/C(=O)c2ccccc2)ccc1OCc1nnc(-c2ccc(C)cc2)o1`, the zone of inhibition at 100 µg/mL in [1] came out at 19 mm; in assay [4], 23 mm; in assay [10], 15 mm; in assay [16] it was 12 mm; in assay [19], 20 mm; in assay [20], 15 mm. Besides, the MFC in [2] turned out to be 25 µg/mL (≈ 58.6 µM). Further, the MIC in assay [2] is 12.5 µg/mL (≈ 29.3 µM); in assay [5] it was 6 µg/mL (≈ 14.1 µM); in assay [13], 6 µg/mL (≈ 14.1 µM); in [15], 12.5 µg/mL (≈ 29.3 µM); in assay [17] it was 6 µg/mL (≈ 14.1 µM). The minimal bactericidal concentration (MBC) in assay [3] stood at 12.5 µg/mL (≈ 29.3 µM); in [6], 25 µg/mL (≈ 58.6 µM); in [11], 50 µg/mL (≈ 117 µM); in assay [14], 25 µg/mL (≈ 58.6 µM). The zone of inhibition at 200 µg/mL in assay [7] was 25 mm; in assay [8] it was 16 mm; in assay [9], 21 mm; in [12] it was 14 mm; in [18], 16 mm; in assay [21], 22 mm.

`COc1cc(/C=C/C(=O)c2ccc(O)cc2)ccc1OCc1nnc(-c2ccc(Cl)cc2)o1`: the zone of inhibition at 100 µg/mL is 16 mm in assay [1]; 22 mm in assay [4]; 14 mm in assay [10]; 11 mm in assay [16]; 18 mm in [19]; 13 mm in assay [20]. Further, in assay [2], the MFC turned out to be 25 µg/mL (≈ 54 µM). Also, the MIC in assay [2] came to 12.5 µg/mL (≈ 27 µM); in [5], 25 µg/mL (≈ 54 µM); in [13] it was 25 µg/mL (≈ 54 µM); in [15] it was 25 µg/mL (≈ 54 µM); in assay [17], 12.5 µg/mL (≈ 27 µM). Moreover, the MBC amounted to 25 µg/mL (≈ 54 µM) in [3], 100 µg/mL (≈ 216 µM) in assay [6], 100 µg/mL (≈ 216 µM) in [11] and 50 µg/mL (≈ 108 µM) in [14]. The zone of inhibition at 200 µg/mL was determined as 23 mm in assay [7]; 15 mm in [8]; 18 mm in assay [9]; 13 mm in assay [12]; 17 mm in assay [18]; 21 mm in assay [21].

In the case of `O=C(O)c1cn(C2CC2)c2cc(N3CCNCC3)c(F)cc2c1=O` [CIPROFLOXACIN], the minimum bactericidal concentration (MBC) in assay [3], in assay [6], in assay [11] and in assay [14] was 12.5 µg/mL (≈ 37.7 µM) throughout. Moreover, the zone of inhibition at 100 µg/mL in assay [4] stood at 32 mm; in [16], 21 mm; in [20] it was 23 mm. Also, the MIC in assay [5], in assay [13], in [15] and in assay [17] was 6 µg/mL (≈ 18.1 µM) each time. The zone of inhibition at 200 µg/mL is 33 mm in assay [7], 24 mm in [8], 27 mm in assay [9] and 22 mm in assay [12].

Regarding `C[C@@H](c1ncncc1F)[C@](O)(Cn1cncn1)c1ccc(F)cc1F` [VORICONAZOLE], the MFC in [2] and in [22] was 12.5 µg/mL (≈ 35.8 µM) in each case. For the same compound, the minimal inhibitory concentration (MIC) in assay [2] and in assay [22] was 6 µg/mL (≈ 17.2 µM) in each case. In addition, the zone of inhibition at 100 µg/mL came out at 24 mm in assay [10] and 28 mm in assay [19]. The zone of inhibition at 200 µg/mL in assay [18] came out at 26 mm; in assay [21] it was 30 mm.

In general, MFC refers to the lowest tested concentration that kills the fungus rather than only halting it. Low readings indicate more potent killing, high ones less potent killing. As a reminder, the MIC is the lowest concentration that inhibits growth of the organism. A low value points to a more susceptible organism. As a reminder, the MBC is the smallest concentration meeting the test's criterion for killing. Low readings indicate more potent killing, high ones less potent killing.
